High-throughput results as filed in PubChem.
MrgX1 PAM = human MrgX1 positive allosteric modulation, primary screen; MrgX1-HEK293, Fluo-4 calcium flux, FDSS; stronger effect = higher value; 310,000 tested, 0.63% active; AID 588675; Q96LB2; B-score at 10 µM;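 active = plate-corrected calcium response at least 3 library SD above typical, normal starting fluorescence, not activating the receptor alone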;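 note: compound read alongside a low EC10 to EC30 dose of BAM8-22 agonist; peak minus trough fluorescence over baseline measured at the second addition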
Target sequence (Q96LB2 whole entry, looked up): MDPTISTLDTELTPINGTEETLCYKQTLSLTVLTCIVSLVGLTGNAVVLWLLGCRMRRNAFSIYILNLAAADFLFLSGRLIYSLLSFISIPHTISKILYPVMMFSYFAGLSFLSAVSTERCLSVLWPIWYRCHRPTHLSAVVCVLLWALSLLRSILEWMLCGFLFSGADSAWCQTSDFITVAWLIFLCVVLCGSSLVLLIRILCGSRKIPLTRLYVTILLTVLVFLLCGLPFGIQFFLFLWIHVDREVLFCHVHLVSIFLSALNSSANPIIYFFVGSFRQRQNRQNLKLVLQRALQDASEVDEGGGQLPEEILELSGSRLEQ
RGS4 pot = RGS4 potentiation or activation | B-score at 10 µM | HEK293 M3R/inducible RGS4, carbachol calcium flux Fluo4; stronger effect = lower value | 310,000 tested, 0.92% active;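 active = B-score of the integrated calcium signal more than 4 SD below the library mean, with starting fluorescence not abnormally high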;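 note: negative B-score means reduced calcium response which marks RGS4 activation or potentiation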
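Test system: HEK293 cells with stable M3R and inducible RGS4; also added: carbachol at ECmax as muscarinic agonist stimulus; schedule: dye loading 30 min 37 °C, buffer rest 30 min RT; technique: kinetic calcium fluorescence imaging with Fluo4-AM dye, 2 µM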
RGS4 inh = inhibitors of human RGS4 | 310,000 tested, 0.45% active | B-score at 10 µM | AID 463165 | HEK293 M3R/RGS4 inducible, Fluo-4 calcium flux; stronger effect = higher value; triggered by carbachol at its EC20 | P49798;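 active = B-score, a plate-corrected calcium signal, over three deviations above library mean, with baseline fluorescence within five deviations of library mean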;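 note: RGS4 expression induced by doxycycline in cells with stable M3 receptor; B-score is computed from the integrated fluorescence ratio over baseline after carbachol; higher B-score means a larger calcium signal and so more RGS4 inhibition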
Target sequence (P49798 whole entry, looked up): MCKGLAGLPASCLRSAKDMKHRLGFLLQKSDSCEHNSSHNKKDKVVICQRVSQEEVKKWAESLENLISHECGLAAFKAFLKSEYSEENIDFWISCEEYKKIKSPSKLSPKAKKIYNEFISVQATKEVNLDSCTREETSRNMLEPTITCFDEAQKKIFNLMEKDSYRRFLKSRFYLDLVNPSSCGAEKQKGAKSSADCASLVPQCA
MrgX1 agonist = agonists of human MrgX1 receptor | B-score at 10 µM | AID 588627 | 310,000 tested, 0.44% active | Q96LB2 | MrgX1-HEK293 cells, Fluo-4 calcium fluorescence, agonist mode; stronger effect = higher value;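 active = calcium response B-score plate-corrected fluorescence ratio at least 3 library SD, with starting fluorescence B-score inside 5 SD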
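Test system: HEK293 cells stably expressing human MrgX1 receptor; Input: fifteen thousand cells per well; Dosing: compound delivered in addition one of three; Schedule: overnight seeding, then 1 h dark dye loading; Technique: Fluo-4 NW calcium fluorescence; Measure: B-scored fluorescence response ratio; Controls: positive and negative controls per plate.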
MrgX1 antag = human MrgX1 receptor antagonism, primary screen | B-score at 10 µM | MRGX1-HEK293 calcium flux, Fluo-4, BAM8-22 antagonism; stronger effect = lower value | AID 588676 | 310,000 tested, 1.3% active;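 active = calcium-response B-score plate-corrected more than 3 library SD below zero, starting fluorescence within 5 deviations, no agonist response on first addition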;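 note: peak minus trough fluorescence over baseline after final BAM8-22 challenge near maximal dose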
MrgX1 antag conf = confirmation of human MrgX1 receptor antagonists | shares compounds with MrgX1 antag | MrgX1-HEK293, BAM8-22 calcium flux, Fluo-4; stronger effect = lower value | remaining BAM8-22 calcium response % of control (stronger effect = lower value), % at 10 µM | 2,300 tested, 19% active | AID 602420;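 active = remaining agonist calcium response no higher than 100% minus 3 SD of agonist-only control wells, with starting fluorescence near control levels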;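 note: agonist BAM8-22 given at a near maximal EC90 to ECmax level; peak minus minimum fluorescence divided by baseline after agonist addition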
HEK293 Ca flux = MrgX1 antagonist counter-screen hit in parental HEK293 cells; 4,000 tested, 2% active; fluorescence ratio F(max-min)/F0 at 10 µM; shares compounds with MrgX1 antag; Fluo-4 calcium fluorescence, FDSS;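 active = duplicate-averaged calcium fluorescence ratio at least three times the standard deviation of buffer wells, a nonspecific response in parental cells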
HEK293 Ca counter = activity in parental HEK293 cells without MrgX1. shares compounds with MrgX1 antag. parental HEK293 calcium flux, Fluo-4 fluorescence ratio; stronger effect = higher value. fluorescence ratio F(max-min)/F0 at 10 µM. 4,000 tested, 0.4% active. AID 624114;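 active = calcium fluorescence ratio, averaged over duplicates, at least 3 SD of the buffer-well ratio, meaning a nonspecific response in receptor-free cells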;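 note: untransfected parental HEK293 lacking MrgX1 used as counterscreen for MrgX1 allosteric activators; fluorescence change taken during the second addition on a kinetic imager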
HEK293 Ca cntr2 = MrgX1 activator counter-screen hit in parental HEK293 cells. shares compounds with MrgX1 antag. Fluo-4 calcium fluorescence (FDSS); stronger effect = higher value. fluorescence ratio F(max-min)/F0 at 10 µM. 4,000 tested, 8.7% active. AID 624115;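 active = calcium fluorescence ratio at least three times the spread of buffer wells, meaning a non-specific response in parental cells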
Starred values were filed as active, the others as inactive; i = inactive; . = not tested or not shown. An excerpt weighted towards active compounds, which were near 3.5% of everything screened.

SMILES	MrgX1 PAM	RGS4 pot	RGS4 inh	MrgX1 agonist	MrgX1 antag	MrgX1 antag conf	HEK293 Ca flux	HEK293 Ca counter	HEK293 Ca cntr2
O=C1CC(C(=O)Nc2ccccc2)S/C(=N\NC(=O)c2ccccc2Cl)N1 (centres undefined)	i	i	i	i	i	.	.	.	.
O=C(c1cc(F)c(F)cc1Cl)N1CCOCC1	i	i	i	i	i	.	.	.	.
COCC(=O)NC1CC(C)(C)Cc2c1cnn2-c1ccc(F)cc1 (centres undefined)	i	i	i	i	i	.	.	.	.
O=C(Nc1ccc(OCc2ccccc2)cc1)c1ccccc1	i	i	i	i	-9*	i	i	i	i
Cc1nn(CCc2nn[nH]n2)c2nc(-c3ccc(C4CCCCC4)cc3)cc(C(F)(F)F)c12	i	-8.5*	i	i	-21*	2.0%*	i	i	84*
Nc1oc2ccccc2c(=O)c1C=O	i	i	i	i	i	.	.	.	.
Cc1oc(CC(C)C)c(CN)c1C(=O)O	i	i	i	i	-4.6*	i	i	i	i
CCOC(=O)c1cnn(-c2ccccc2)c1N	i	i	i	i	-4.7*	i	i	i	i
O=S(=O)(c1ccccc1)c1ncc(C(F)(F)F)cc1Cl	.	i	i	.	.	.	.	.	.
COc1cccc(C(O)c2nc3ccccc3n2C(C)C)c1 (centres undefined)	i	i	i	i	-6.3*	i	i	i	i
CCN(CC)S(=O)(=O)c1ccc(NC2c3ncccc3C(=O)N2Cc2ccccc2)cc1 (centres undefined)	i	i	i	i	-9.3*	i	i	i	i
N#Cc1ccccc1S(=O)(=O)N1CCN(CC(=O)NC(=O)NC2CCCCC2)CC1	i	i	i	i	-6.3*	i	i	i	i
COc1cc2c(cc1OC)CN(C(=O)c1ccc(OC)c(S(=O)(=O)N3CCOCC3)c1)CC2	i	i	i	i	-5.1*	i	i	i	i
Cc1ccc(-n2c(-c3ccc(Br)cc3)c[n+]3c2CCc2ccc4cccnc4c2-3)cc1	i	i	i	i	-11*	19%*	i	i	i
Cc1ccc(OCC(O)Cn2c3ccccc3c3ccccc32)cc1 (centres undefined)	i	i	i	i	i	.	.	.	.
CCN1CCN(S(=O)(=O)c2cccc3nsnc23)CC1	i	i	i	i	i	.	.	.	.
CC1=N/C(=C\c2ccc([N+](=O)[O-])cc2)C(=O)N1c1ccc(Cl)cc1	i	i	i	i	i	.	.	.	.
COc1cccc(NC(=O)CNC(=O)c2ccc(C)cc2)c1	i	i	i	i	-9.1*	i	i	i	i
Cc1nn(-c2ccccc2)nc1C(=O)Nc1ccc2c(c1)OCCO2	i	i	i	i	-12*	i	i	i	i
CCOc1ccc(C2C(C#N)=C(N)Oc3cc(O)ccc32)cc1OCC (centres undefined)	i	i	i	i	i	.	.	.	.
Cc1c(C(=O)N(C)C)c2cc(Cl)ccc2n1O	i	i	i	i	-5*	i	i	i	i
COc1ccccc1NC(=O)c1nn(C)cc1Br	i	.	.	i	-7.6*	i	i	i	i
CCn1c(/C=C/c2ccc(O)c(O)c2)nc2ccccc2c1=O	i	i	i	i	-4.7*	i	i	i	i
Oc1ccccc1-c1cc(C(F)(F)C(F)F)[nH]n1	i	i	i	i	i	.	.	.	.
O=C(NCCC1=CCCCC1)N[C@@H](Cc1ccccc1)C(=O)O	i	i	i	i	-9.7*	i	i	i	i
SMILES	MrgX1 PAM	RGS4 pot	RGS4 inh	MrgX1 agonist	MrgX1 antag	MrgX1 antag conf	HEK293 Ca flux	HEK293 Ca counter	HEK293 Ca cntr2
O=C(NC12CC3CC(CC(C3)C1)C2)c1ccccc1	i	i	i	i	i	.	.	.	.
O=C(Nc1ccc(NC(=O)c2cccs2)cc1)c1cccnc1	i	i	i	i	-5.8*	i	i	i	i
COC(=O)CSc1nnc(CCc2ccccc2)n1C	i	i	i	i	i	.	.	.	.
COc1ccc2cc(CCNC(=O)c3ccc(Br)o3)c(=O)[nH]c2c1	i	i	i	i	-5.3*	i	i	i	i
COc1cc(C)c(S(=O)(=O)NC2CC(C)(C)NC(C)(C)C2)cc1C	i	i	i	i	-8.3*	i	i	i	i
COc1ccc(Nc2nc(N)nc(CSc3nccn3C)n2)cc1	i	i	i	i	-4.9*	i	i	i	i
Cc1cc(Nc2ccccc2)n(C(=O)c2ccccc2)n1	i	i	i	i	-6.8*	i	i	i	i
CCOP(=O)(OCC)C(C#N)=C1SCN(c2ccccc2)CS1	i	i	i	i	i	.	.	.	.
Cc1cccc(NC(=O)c2ccccc2NC(=O)C2CCCCC2)c1C	i	i	i	i	-5*	i	i	i	i
CCCN(CCC)C(=O)C1CCN(c2ccc(S(=O)(=O)N3CCOCC3)cc2[N+](=O)[O-])CC1	i	i	i	i	i	.	.	.	.
O=C(O)CNC(=O)C(c1ccccc1)c1ccccc1	i	i	i	i	i	.	.	.	.
O=C(COC(=O)c1ccc(CO)cc1)NCc1cccs1	i	i	i	i	i	.	.	.	.
COc1ccc(S(=O)(=O)N2CCCOC2CNC(=O)C(=O)NCCc2ccco2)cc1 (centres undefined)	i	i	i	i	i	.	.	.	.
Cc1ccc2nc(-c3ccc(N4C(=N)SC5CS(=O)(=O)CC54)cc3)sc2c1 (centres undefined)	i	i	i	i	-7.3*	85%*	i	i	i
